Results taken from ChEMBL document CHEMBL1177885, “Synthesis and biological activity of 2-(trifluoromethyl)-1H-benzimidazole derivatives against some protozoa and Trichinella spiralis” (Eur J Med Chem, 2010).
The source made the active and inactive calls. The rule behind the calls is not given here.

Tests used:
[1] = test system: Trichomonas vaginalis; assay: Antiprotozoal activity against Trichomonas vaginalis G3 after 48 hrs; type: functional, organism-based; conditions: G3, 48 h
In short: (§1)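 Trophozoites were grown in modified TYI-S-33 with 10% calf serum, with bovine bile added for Giardia. 5 × 10⁴ trophozoites (Giardia, Trichomonas) or 6 × 10³ (Entamoeba) were exposed to increasing concentrations for 48 h at 37 °C, with DMSO as negative control. Cells were washed, regrown 48 h drug-free, and counted. IC50 was by Probit analysis, in triplicate, repeated at least twice.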

[2] = test system: Entamoeba histolytica; assay: Antiprotozoal activity against Entamoeba histolytica HM-1:IMSS after 48 hrs; type: functional, organism-based; in short: as §1
[3] = test system: Trichinella spiralis; assay: Antitrichinellosis activity against Trichinella spiralis ML assessed as reduction of parasites viability at 1.8 uM after 3 days by MTT assay; type: functional
In short: (§2)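 1000 muscle larvae per well in RPMI 1640 were exposed to 0.18, 0.37 or 1.80 compound for 3 days at 37 °C in humid 5% CO2, with medium and compound renewed daily. Viability was read by MTT colorimetry as percent reduction of metabolic activity.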

[4] = test system: Giardia intestinalis; assay: Antiprotozoal activity against Giardia intestinalis IMSS:0989:1 after 48 hrs; type: functional, organism-based; conditions: Giardia duodenalis, IMSS:0989:1, 48 h; in short: as §1
[5] = test system: Trichinella spiralis; assay: Antitrichinellosis activity against Trichinella spiralis ML assessed as reduction of parasites viability at 0.18 uM after 3 days by MTT assay; type: functional; in short: as §2
[6] = test system: Trichinella spiralis; assay: Antitrichinellosis activity against Trichinella spiralis ML assessed as reduction of parasites viability at 0 37 uM after 3 days by MTT assay; type: functional; in short: as §2
[7] = test system: Leishmania mexicana; assay: Antileishmanial activity against Leishmania mexicana MHOM/MX92/UAY68 after 48 hrs; type: functional, organism-based; conditions: MHOM/MX92/UAY68, 48 h
In short: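 Promastigotes at 2 × 10⁴/mL in RPMI 1640 with 10% FBS, 26 °C, were exposed to 0.1, 0.5, 1.5, 10 and 20 (final) of compound, with DMSO as negative control. Each concentration was run in triplicate. Parasites were fixed in 0.14 M NaCl/3.7% formaldehyde and counted in a Neubauer chamber.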

[8] = test system: Trichinella spiralis; assay: Antitrichinellosis activity against adult phase of Trichinella spiralis ML infected in mouse assessed as reduction of parasites level at 50 mg/kg administered 3 days after postinfection measured after 6 days relative to control; type: functional; parameters: scale not given: the % may be the effect or the level left
In short: (§3)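 Groups of six mice were infected with 800 muscle larvae and given a single dose on day 3 post-infection. Mice were killed on day 6 post-infection and intestinal adults recovered. Read-out was percent adult load reduction.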

[9] = test system: Trichinella spiralis; assay: Antitrichinellosis activity against adult phase of Trichinella spiralis ML infected in mouse assessed as reduction of parasites level at 75 mg/kg administered 3 days after postinfection measured after 6 days relative to control; type: functional; parameters: scale not given: the % may be the effect or the level left; in short: as §3
[10] = test system: Trichinella spiralis; assay: Antitrichinellosis activity against muscle larvae pahse of Trichinella spiralis ML larvae infected in mouse assessed as reduction of parasites level at 75 mg/kg administered for 7 consecutive days from day 28 postinfection measured on day 7 relative to control; type: functional; parameters: scale not given: the % may be the effect or the level left
In short: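 Groups of 10 mice were infected with 800 muscle larvae and treated at 75 mg/Kg from day 28 post-infection for 7 consecutive days. Mice were killed 7 days after treatment and muscle larvae recovered. Read-out was percent larval load reduction.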

Row | IC50 [1] [nM] | IC50 [2] [nM] | IC50 [4] [nM] | IC50 [7] [nM] | Structure (SMILES) | Activity [3] [%] | Activity [5] [%] | Activity [6] [%] | Activity [8] | Activity [9] [%] | Activity [10] [%]
1 | 235 |  |  | 20800 | FC(F)(F)c1nc2cc(Cl)c(Cl)cc2[nH]1 | 19 |  |  |  |  | 
2 | 16 | 9 | 30 | 24000 | Cn1c(C(F)(F)F)nc2cc(Oc3cccc(Cl)c3Cl)ccc21 | 80 | 54 | 62 |  | 58 | 46
3 | 110 | 19 | 63 | 4100 | Cn1c(C(F)(F)F)nc2ccc(Oc3cccc(Cl)c3Cl)cc21 | 67 | 44 | 48 |  |  | 
4 | 86 | 19 | 5 | 13800 | FC(F)(F)c1nc2cc(Oc3cccc4ccccc34)c(Cl)cc2[nH]1 | 65 | 43 | 50 | 69% | 80 | 40
5 |  | 20 | 31 |  | FC(F)(F)c1nc2cc(Oc3cccc(Cl)c3Cl)c(Cl)cc2[nH]1 |  |  |  |  |  | 

Second part, the molecule before the results:

Row | Structure (SMILES) | IC50 [1] [nM] | IC50 [2] [nM] | IC50 [4] [nM] | IC50 [7] [nM] | Activity [3] [%] | Activity [5] [%] | Activity [6] [%] | Activity [8] | Activity [9] [%] | Activity [10] [%]
6 | FC(F)(F)c1nc2cc(Oc3cccc(Cl)c3Cl)ccc2[nH]1 | 535 | 18 | 54 |  | 29 | 20 | 24 |  |  | 
7 | CCCSc1ccc2[nH]c(NC(=O)OC)nc2c1 [ALBENDAZOLE] |  |  |  |  | 67 | 58.6 | 61.9 | 62% | 73 | 63
8 | CSc1nc2cc(Oc3cccc4ccccc34)c(Cl)cc2[nH]1 |  |  |  |  |  |  |  | 28% |  | 24
9 | Cc1ncc([N+](=O)[O-])n1CCO [METRONIDAZOLE] | 216 |  |  |  |  |  |  |  |  | 
10 | Cn1c(C(F)(F)F)nc2cc(Cl)ccc21 | 238 |  |  |  | 39 |  |  |  |  | 
11 | Cn1c(C(F)(F)F)nc2cc(Oc3cccc4ccccc34)c(Cl)cc21 | 970 | 38 | 23 | 65200 | 63 | 15 | 29 | inactive | 36 | 64
12 | CSc1nc2cc(Cl)c(Oc3cccc(Cl)c3Cl)cc2[nH]1 [TRICLABENDAZOLE] |  |  |  |  |  |  |  | 41% | 7 | 25
13 | Cn1c(C(F)(F)F)nc2cc(Cl)c(Oc3cccc4ccccc34)cc21 | 451 | 17 | 12 | 50100 | 18 | 6 | 14 |  |  | 
14 | N=C(N)c1ccc(OCCCCCOc2ccc(C(=N)N)cc2)cc1 [PENTAMIDINE] |  |  |  | 2420 |  |  |  |  |  | 
